FGF22 binding – FGF22 (human) thermal shift binding | recombinant FGF22 thermal shift, SYPRO orange fluorescence; percent of sucrose octasulfate shift, DMSO zero | activity (Tm shift, normalised), % at 9.99 µM | 1.5% of 340,000 active | AID 651658;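 active means mean Tm shift, scaled 0 neutral to 100 positive control, at about 1.3% or above, every replicate too, limit read from the data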
Target sequence (Q9HCT0 whole entry, looked up): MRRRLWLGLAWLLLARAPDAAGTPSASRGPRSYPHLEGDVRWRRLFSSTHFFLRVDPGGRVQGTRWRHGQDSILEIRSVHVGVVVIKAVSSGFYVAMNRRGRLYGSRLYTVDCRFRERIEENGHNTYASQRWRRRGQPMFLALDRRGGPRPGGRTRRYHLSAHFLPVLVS
Cneo AK release – causes C. neoformans cell lysis; adenylate kinase release luminescence, 4 h; normalised: neutral wells 0, clomiphene wells 100; lysis activity, % at 15 µM; 0.2% of 360,000 active; AID 651654;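 active means mean lysis activity across replicates of at least 80%, whatever share of replicates individually reach that level; inactive means mean lysis activity below 80%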
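read-out = cell lysis signal | test system = log-phase Cryptococcus neoformans yeast cells | input = cells at 5 × 10^6 per mL | medium = fresh YPD growth medium | signal = luminescent adenylate kinase detection reagent | timing = 4 h at 37 °C static, read 1 h later | dosing = single dose | controls = Clomiphene as positive lysis control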
rRNA inh HTS – inhibitors of bacterial rRNA selective over humanized ribosomes; GFP signal change (wild-type ribosome), % (test concentration not listed); AID 720706; 1.6% of 350,000 active; E. coli WT GFP vs humanized-ribosome RFP mutants, fluorescence, 24 h; stronger effect = lower value; DMSO median 0, no signal -100;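 active means significant combined selectivity score with lowered wild-type GFP, culture density cut under 30%, mutant RFP and density less affected; inactive means any of these conditions unmet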
Vif imaging – HIV Vif inhibition | HEK293T cells, Vif self-association by quenched fluorescence, imaging, 24 h | inhibition, % at 7.49 µM | 0.35% of 340,000 active; in the data active means inhibition above about 50%, passing the limit was not always enough
PglD DTNB – inhibitors of Campylobacter jejuni PglD acetyltransferase; purified PglD enzyme, DTNB colorimetric CoA detection; inhibition, % at 12.5 µM; 0.098% of 360,000 active; AID 602405; in the data active means inhibition above about 16%, passing the limit was not always enough
PGC1a acetyl inh – lowers PGC1a acetylation signal in U2OS cells; AID 651687; inhibition, % at 15.6 µM; AlphaScreen anti-acetyl-lysine; with virally co-expressed GCN5 acetyltransferase; 0.17% of 350,000 active;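 active means every replicate shows inhibition of at least 40%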;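 further: 0% = neutral control wells and 100% = positive control wells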
Active calls of the source: *; ? = inconclusive; / = no result shown. Only some compounds are listed: those with a hit (about 2.9% of all), similar ones and a draw of the others.

SMILES | FGF22 binding | Cneo AK release | rRNA inh HTS | Vif imaging | PglD DTNB | PGC1a acetyl inh
Clc1cccc(C2Nc3cccc4cccc(c34)N2)c1 | 0 | -2 | -12 | 1 | -3 | 7
C[C@H]1CN([C@@H](C)CO)C(=O)c2cccc(NC(=O)Nc3ccc4c(c3)OCO4)c2O[C@@H]1CN(C)C(=O)Nc1ccccc1 | 0 | -4 | 0 | / | -1 | -14
C[C@@H]1CN([C@@H](C)CO)S(=O)(=O)c2ccc(-c3cccnc3)cc2O[C@@H]1CN(C)C(=O)C1CC1 | / | / | -4 | / | / | -7
Nc1nc(N)nc(-c2ccc([N+](=O)[O-])o2)n1 | 0 | / | -5.3* | 11 | / | 12
CCOc1ccc(NC(=O)CN(C)C(=O)c2cc(S(=O)(=O)N3CCCCC3)ccc2Cl)cc1OCC | 0 | -1 | -3 | 92* | -4 | 3
O=[N+]([O-])c1ccc(C=NNC(=S)Nc2ccc(F)cc2)cc1 | 44* | 1 | -2 | -3 | 7 | -6
C/C=C/c1ccc([C@@H]2[C@@H](CNC(=O)C3CCC3)N(C(=O)NCCC)[C@H]2CO)cc1 | / | 103* | -6 | / | 1 | 2
Nc1ncnc(N)c1N=Nc1ccccc1 | 0 | -4 | 9 | -3 | 2 | 6
Cc1ccc(S(=O)(=O)N2CCOCC2)cc1NC(=O)CSc1ncccn1 | 0 | / | 12 | 0 | / | 1
CCN1CC(=O)N2[C@H](C1)[C@H](c1ccc(-c3ccccc3F)cc1)[C@@H]2CO | / | / | 2 | / | / | -14
C[C@@H]1CCCCO[C@@H](CN(C)C(=O)Cc2ccccc2)[C@H](C)CN([C@@H](C)CO)C(=O)c2cc(NC(=O)c3ccncc3)ccc2O1 | 0 | 1 | -2 | / | 1 | 0
CN1CCN(C(=O)CSc2cc(=O)n(C)c3ccccc23)CC1 | 43* | / | 10 | -1 | / | /
COc1ccc(OC)c(NC(=O)COc2ccc(S(=O)(=O)N3CCCC3)cc2)c1 | 0 | -2 | -8 | ? | -3 | /
CCCNC(=O)[C@H]1[C@H](CO)[C@H]2Cn3c(cccc3=O)[C@@H]1N2Cc1ccccc1 | 0 | 2 | 2 | / | -1 | /
COC(=O)[C@@]1(Sc2ccc(C)cc2)CC(=O)N[C@@H]1c1ccccc1 | 0 | / | -14 | / | / | /
COc1ccc(-n2nc(C(=O)NCC(=O)NCC3COc4ccccc4O3)c3ccccc3c2=O)c(OC)c1 (configuration not stated) | 44* | / | 16 | -4 | / | -31
O=S(=O)(Cc1cc(NCc2ccccc2)nc(-c2ccncc2)n1)c1ccccc1 | 42 | / | 11 | -1 | / | /
N#C/C(=C\C=C\c1ccccc1)C(=O)Nc1ccccc1 | 44* | / | 2 | 11 | / | /
NC(=O)Cc1ccc(C(=O)c2ccc(Cl)cc2)s1 | 0 | 0 | -24* | -2 | -3 | 4
COc1ccc([C@H]2CC(=O)C[C@@H](CCn3cc(-c4ccncc4)nn3)O2)cc1 | 0 | / | 16 | / | / | /
Cc1ccc(NC(=O)CNCc2ccccc2)c(Br)c1 | 1 | / | -28* | -2 | / | /
CC(O)CNc1nc2sc3c(c2c(=O)n1CCc1ccccc1)CCCCC3 (configuration not stated) | 44* | / | -32 | -1 | / | /
Oc1[nH]c2ccc(Br)cc2c1N=NC(=S)Nc1ccc(F)cc1 | 1 | 0 | 5 | 2 | -1 | -1
COc1cc(OC)c2c(-c3cccc(-c4ccc(O)cc4)c3)cc(=O)oc2c1 | 0 | -5 | -24* | -3 | 3 | 8
CCN(CC)CC(O)Cn1c2ccccc2c2ccccc21 (configuration not stated) | / | -1 | / | -2 | 7 | 1
O=C(Nc1ccccc1)N1CCCCN2[C@H](CO)[C@@H](c3ccc(C#Cc4ccccn4)cc3)[C@@H]2C1 | / | / | 1 | / | / | /
COc1ccc(-c2ccc(/C=N/NC(=O)Cc3nnc(N)s3)o2)cc1Cl | 0 | -1 | -7 | 6 | -6 | 57*
CCNC(=O)C[C@@H]1CC[C@@H]2[C@@H](COc3ccc(NC(=O)Nc4ccc(Cl)cc4)cc3C(=O)N2C)O1 | 0 | -1 | 2 | / | 2 | -2
O=C(/C=C/Nc1ccccc1Oc1ccccc1)c1ccco1 | / | -2 | -32* | 4 | -5 | -5

Compound activity as filed in PubChem.
